Laboratory results as given in PMC7686272 (Angewandte Chemie (International ed. in English), 2020).
Where two headings read alike, the source gives them in different places.

Assays:
[1] = target: wildtype EGFR (Homo sapiens, UniProt P00533); assay: Western blot of total EGFR protein in wildtype EGFR Ba/F3 cells; type: cell-based, murine; details: increasing concentrations, 6, 24 and 48 hours
Outline: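 Wildtype EGFR Ba/F3 cells exposed to rising test-compound concentrations for 6, 24 and 48 h, then lysed and immunoblotted for total EGFR with tubulin as loading control. Band densitometry was normalised to tubulin and expressed as percent EGFR remaining relative to DMSO control. The same treatment was run in parallel on L858R/T790M Ba/F3 cells.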

[2] = target: EGFR L858R/T790M (Homo sapiens, UniProt P00533, L858R/T790M); assay: HTRF kinase assay of purified EGFR L858R/T790M; type: biochemical; details: for IC50: read-out: IC50 against EGFR L858R/T790M, HTRF assay, purified enzyme
[3] = target: L858R/T790M EGFR (Homo sapiens, UniProt P00533, L858R/T790M); assay: Western blot of total EGFR protein in L858R/T790M Ba/F3 cells; type: cell-based, murine; details: L858R/T790M Ba/F3, 24 hours, 0.1 μM DDC-01-163; 10 μM pomalidomide, 1 μM JBJ-07-149 or increasing MLN4924
[4] = test system: L858R/T790M/C797S EGFR Ba/F3 cells; assay: Ba/F3 cell proliferation assay, L858R/T790M/C797S EGFR; type: cell-based, murine
[5] = test system: L858R/T790M/L718Q EGFR Ba/F3 cells; assay: Ba/F3 cell proliferation assay, L858R/T790M/L718Q EGFR; type: cell-based, murine
[6] = target: CRBN (Homo sapiens, UniProt Q96SW2); assay: Cellular CRBN engagement assay; type: cell-based; details: restoration of BRD4BD2-GFP signal, Figure 2B
CRBN, sequence (Q96SW2 whole entry, species assumed): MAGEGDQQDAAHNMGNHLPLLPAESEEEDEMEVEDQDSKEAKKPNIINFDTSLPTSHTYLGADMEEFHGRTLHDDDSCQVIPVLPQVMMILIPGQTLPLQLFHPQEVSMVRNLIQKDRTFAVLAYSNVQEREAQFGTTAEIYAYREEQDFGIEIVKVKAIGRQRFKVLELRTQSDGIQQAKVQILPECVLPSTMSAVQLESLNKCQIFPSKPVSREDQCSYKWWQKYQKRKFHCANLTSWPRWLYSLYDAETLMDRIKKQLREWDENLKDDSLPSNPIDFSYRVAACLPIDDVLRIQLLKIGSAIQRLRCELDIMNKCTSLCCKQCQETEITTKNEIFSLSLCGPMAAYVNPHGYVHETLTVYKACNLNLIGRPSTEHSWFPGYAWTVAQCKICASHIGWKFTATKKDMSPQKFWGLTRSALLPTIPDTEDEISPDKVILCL

Row | Compound | effect on EGFR protein levels in wildtype Ba/F3 cells [1] | IC50 [2] | effect on EGFR degradation by DDC-01-163 (competition / rescue) [3] | also measured
1 | O=C1CCC(N2C(=O)c3cccc(NCCOCCOCCOCCN4CCN(c5ccc(-c6ccc7c(c6)C(=O)N(C(C(=O)Nc6nccs6)c6cc(F)ccc6O)C7)cc5)CC4)c3C2=O)C(=O)N1 (stereo not drawn) [JBJ-07-038] | did not affect protein levels | 19 nM |  | 
2 | O=C(Nc1nccs1)C(c1ccccc1)N1Cc2ccc(-c3ccc(N4CCNCC4)nc3)cc2C1=O (stereo not drawn) [JBJ-07-149] |  | 1.1 nM | prevented EGFR degradation | sensitivity of LT/C797S EGFR Ba/F3 cells in cell proliferation assay ([4]; L858R/T790M/C797S EGFR Ba/F3 cells): resistant; sensitivity of LT/L718Q EGFR Ba/F3 cells in cell proliferation assay ([5]; L858R/T790M/L718Q EGFR Ba/F3 cells): resistant
3 | O=C1CCC(N2C(=O)c3cccc(NCCOCCOCCOCCN4CCN(c5ccc(-c6ccc7c(c6)C(=O)N(C(C(=O)Nc6nccs6)c6cc(F)ccc6F)C7)cc5)CC4)c3C2=O)C(=O)N1 (stereo not drawn) [JBJ-07-200] | did not affect protein levels | 390 nM |  | cellular CRBN engagement [6]: more potent CRBN engagement than JBJ-07-038; reduction of biochemical activity compared to DDC-01-163 ([2]; ratio of IC50 values): 9 fold; reduction of biochemical activity compared to JBJ-07-038 ([2]; ratio of IC50 values): 21 fold
4 | NS(=O)(=O)OC[C@@H]1C[C@@H](n2ccc3c(N[C@H]4CCc5ccccc54)ncnc32)C[C@@H]1O [MLN4924] |  |  | rescue EGFR degradation | 
5 | C=CC(=O)Nc1cc(Nc2nccc(-c3cn(C)c4ccccc34)n2)c(OC)cc1N(C)CCN(C)C [osimertinib, reference compound] |  |  |  | sensitivity of LT/C797S EGFR Ba/F3 cells in cell proliferation assay [4]: resistant; sensitivity of LT/L718Q EGFR Ba/F3 cells in cell proliferation assay [5]: resistant
6 | Nc1cccc2c1C(=O)N(C1CCC(=O)NC1=O)C2=O (stereo not drawn) [pomalidomide] |  |  | prevented EGFR degradation | 
